Source: ChEMBL document CHEMBL5260822, “Structure-based design and synthesis of 2,4-diaminopyrimidines as EGFR L858R/T790M selective inhibitors for NSCLC” (Eur J Med Chem, 2017)

Legend:
NCI-H1975 [1] = assay: Inhibition of Erk signalling in EGF-stimulated human NCI-H1975 cells harboring EGFR L858R/T790M double mutant assessed as decrease in p-ERK level at 0.1 to 100 nM and measured after 2 hrs by Western blot analysis; assay type: cell-based; details: dose 0.1-100 nM
How it was run: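 Cells treated with compound for 2 h, then stimulated with EGF for 15 min and lysed. Lysates cleared at 12,000 × g (10 min, 4 °C), protein measured by Bradford assay, and equal amounts run on 8% SDS-PAGE and blotted to nitrocellulose. Probed for p-EGFR (Y1068), EGFR, p-ERK (T202/Y204), ERK, with tubulin or GAPDH as loading controls.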

[2] = Toxicity in BALB/c nude mouse xenografted with human NCI-H1975 cells harboring EGFR L858R/T790M mutant assessed as body weight loss at 15 to 30 mg/kg, po for 18 days; assay type: organism-based; details: in vivo, 432 h, dose 15-30 mg/kg, time 18 day
How it was run: (§1)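 Female BALB/cA nu/nu mice were given 1 × 10^6 H1975 cells in 0.1 mL PBS subcutaneously in the right flank. At an average tumour volume of 100 mm3 (about 18 days post-implantation) they were randomised, n = 6 per group. Groups received 15 or 30 mg/kg/day for 18 consecutive days or vehicle. Mice were kept at constant room temperature, 12/12-h light/dark, with standard diet and water ad lib.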

[3] = Toxicity in BALB/c nude mouse xenografted with human NCI-H1975 cells harboring EGFR L858R/T790M mutant assessed as mortality at 15 to 30 mg/kg, po for 18 days; assay type: organism-based; details: in vivo, 432 h, dose 15-30 mg/kg, time 18 day; how it was run: as §1
NCI-H1975 [4] = assay: Antitumor activity against human NCI-H1975 cells harboring EGFR L858R/T790M mutant xenografted in BALB/c nude mouse assessed as tumor growth inhibition at 15 mg/kg, po for 18 days; assay type: functional; details: NCI-H1975, 432 h, time 18 day, read-out: TGI
How it was run: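 H1975 cells (1 × 10^6 in 0.1 mL PBS) injected subcutaneously into the right flank of female nude mice. At mean tumor volume of about 100 mm3 (roughly 18 days), mice randomized, n = 6 per group, and dosed once daily for 18 days against a vehicle group. Tumor volume (0.5 × L × W²) measured every 2–3 days; tumors weighed at sacrifice. Data given as mean ± SEM.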

[5] = AUC (0 to infinity) in Sprague-Dawley rat at 10 mg/kg, po and measured after 24 hrs by LC-MS/MS analysis; assay type: ADME, organism-based; parameters: dose 10 mg/kg, time 24 hrs, route po; details: in vivo
How it was run: (§2)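 Male Sprague–Dawley rats (190–220 g) dosed by oral gavage at 10 mg/kg in 5% DMSO / 95% HP-β-CD aqueous solution (20%); iv reference arm at 1 mg/kg. Blood sampled at 0.25, 0.5, 1, 2, 4, 6, 8 and 24 h, centrifuged (8000 × g, 6 min), and plasma quantified by LC–MS/MS.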

[6] = Cmax in Sprague-Dawley rat at 10 mg/kg, po and measured after 24 hrs by LC-MS/MS analysis; assay type: ADME, organism-based; parameters: dose 10 mg/kg, time 24 hrs, route po; details: in vivo; how it was run: as §2
[7] = Half life in Sprague-Dawley rat at 10 mg/kg, po and measured after 24 hrs by LC-MS/MS analysis; assay type: ADME, organism-based; details: in vivo; how it was run: as §2
[8] = molecular target: ALK tyrosine kinase receptor (Homo sapiens) (UniProt Q9UM73); assay: Inhibition of ALK (unknown origin) at 1000 nM by DiscoverX KINOMEscan assay relative to control; values are per cent of control
[9] = molecular target: T1, Tyrosine-protein kinase JAK3 (Homo sapiens) (UniProt P52333); assay: Inhibition of JAK3 (unknown origin) at 1000 nM by DiscoverX KINOMEscan assay relative to control; values are per cent of control
T1 sequence (whole entry): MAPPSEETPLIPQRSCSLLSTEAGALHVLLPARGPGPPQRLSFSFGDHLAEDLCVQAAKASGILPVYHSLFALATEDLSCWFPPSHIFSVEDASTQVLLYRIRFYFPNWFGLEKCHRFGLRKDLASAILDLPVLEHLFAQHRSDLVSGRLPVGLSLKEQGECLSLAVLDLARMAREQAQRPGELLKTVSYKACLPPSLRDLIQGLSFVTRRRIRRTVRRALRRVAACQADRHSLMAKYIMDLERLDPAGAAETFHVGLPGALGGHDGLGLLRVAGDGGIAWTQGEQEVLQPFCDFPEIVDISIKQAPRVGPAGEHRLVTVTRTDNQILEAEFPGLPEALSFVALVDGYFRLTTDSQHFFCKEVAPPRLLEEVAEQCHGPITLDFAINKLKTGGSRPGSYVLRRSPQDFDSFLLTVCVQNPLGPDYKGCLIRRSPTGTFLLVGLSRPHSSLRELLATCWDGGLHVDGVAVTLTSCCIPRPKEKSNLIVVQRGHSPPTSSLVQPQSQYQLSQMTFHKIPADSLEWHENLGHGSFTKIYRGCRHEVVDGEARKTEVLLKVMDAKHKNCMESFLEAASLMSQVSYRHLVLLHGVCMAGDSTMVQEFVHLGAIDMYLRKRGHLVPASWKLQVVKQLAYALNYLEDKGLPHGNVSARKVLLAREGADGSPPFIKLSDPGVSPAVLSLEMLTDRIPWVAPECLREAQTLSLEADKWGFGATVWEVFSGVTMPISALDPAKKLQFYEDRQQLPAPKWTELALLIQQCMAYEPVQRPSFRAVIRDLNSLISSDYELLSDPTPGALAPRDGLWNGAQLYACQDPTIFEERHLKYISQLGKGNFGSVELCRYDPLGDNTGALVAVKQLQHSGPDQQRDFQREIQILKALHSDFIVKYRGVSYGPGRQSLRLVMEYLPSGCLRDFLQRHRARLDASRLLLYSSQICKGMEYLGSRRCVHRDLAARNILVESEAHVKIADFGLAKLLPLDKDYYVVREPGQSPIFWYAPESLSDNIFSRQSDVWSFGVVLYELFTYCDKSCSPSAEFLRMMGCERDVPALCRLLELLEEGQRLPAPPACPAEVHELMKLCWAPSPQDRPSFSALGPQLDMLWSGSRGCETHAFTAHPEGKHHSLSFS

[10] = molecular target: Tyrosine-protein kinase JAK2 (Homo sapiens) (UniProt O60674); assay: Inhibition of JAK2 (unknown origin) at 1000 nM by DiscoverX KINOMEscan assay relative to control; values are per cent of control
[11] = molecular target: MAP kinase-interacting serine/threonine-protein kinase 2 (Homo sapiens) (UniProt Q9HBH9); assay: Inhibition of MKNK2 (unknown origin) at 1000 nM by DiscoverX KINOMEscan assay relative to control; values are per cent of control
[12] = molecular target: Receptor tyrosine-protein kinase erbB-4 (Homo sapiens) (UniProt Q15303); assay: Inhibition of ERBB4 (unknown origin) at 1000 nM by DiscoverX KINOMEscan assay relative to control; values are per cent of control
Receptor tyrosine-protein kinase erbB-4 (Homo sapiens), sequence (Q15303 whole entry): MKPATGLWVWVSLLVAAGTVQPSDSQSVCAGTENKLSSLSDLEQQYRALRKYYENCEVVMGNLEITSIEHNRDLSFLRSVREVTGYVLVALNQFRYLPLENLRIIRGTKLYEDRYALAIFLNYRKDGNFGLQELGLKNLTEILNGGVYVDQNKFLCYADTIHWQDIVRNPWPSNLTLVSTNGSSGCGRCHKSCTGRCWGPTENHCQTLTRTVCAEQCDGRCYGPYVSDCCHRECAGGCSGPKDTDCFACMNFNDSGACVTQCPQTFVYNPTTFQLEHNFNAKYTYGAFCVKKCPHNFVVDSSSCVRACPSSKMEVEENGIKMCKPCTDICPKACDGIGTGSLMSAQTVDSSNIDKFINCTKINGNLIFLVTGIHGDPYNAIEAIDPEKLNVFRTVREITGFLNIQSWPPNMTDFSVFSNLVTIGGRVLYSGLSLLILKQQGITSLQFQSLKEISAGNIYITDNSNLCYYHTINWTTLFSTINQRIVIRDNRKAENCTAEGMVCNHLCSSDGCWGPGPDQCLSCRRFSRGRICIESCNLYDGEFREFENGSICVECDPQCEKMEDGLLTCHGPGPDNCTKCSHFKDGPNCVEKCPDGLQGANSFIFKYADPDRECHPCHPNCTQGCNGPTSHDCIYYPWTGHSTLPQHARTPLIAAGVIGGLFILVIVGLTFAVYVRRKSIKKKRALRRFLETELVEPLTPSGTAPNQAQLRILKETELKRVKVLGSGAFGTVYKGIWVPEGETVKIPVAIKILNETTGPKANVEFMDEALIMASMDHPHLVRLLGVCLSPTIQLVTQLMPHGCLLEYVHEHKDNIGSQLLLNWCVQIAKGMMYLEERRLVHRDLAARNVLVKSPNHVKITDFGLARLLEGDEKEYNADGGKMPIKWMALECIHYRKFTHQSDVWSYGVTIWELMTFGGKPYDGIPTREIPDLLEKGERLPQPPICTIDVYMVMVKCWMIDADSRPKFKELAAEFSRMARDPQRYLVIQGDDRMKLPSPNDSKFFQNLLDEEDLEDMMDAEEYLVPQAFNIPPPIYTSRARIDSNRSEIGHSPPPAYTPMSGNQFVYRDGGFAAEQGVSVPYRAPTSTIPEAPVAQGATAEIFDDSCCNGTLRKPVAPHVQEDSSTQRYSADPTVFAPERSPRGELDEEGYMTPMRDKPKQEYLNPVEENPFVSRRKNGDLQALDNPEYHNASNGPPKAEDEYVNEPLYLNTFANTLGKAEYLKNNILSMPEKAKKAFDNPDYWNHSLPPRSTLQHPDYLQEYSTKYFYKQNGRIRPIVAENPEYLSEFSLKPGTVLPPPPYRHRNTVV

ALK tyrosine kinase receptor (Homo sapiens), sequence (Q9UM73 19-1620 limits assumed): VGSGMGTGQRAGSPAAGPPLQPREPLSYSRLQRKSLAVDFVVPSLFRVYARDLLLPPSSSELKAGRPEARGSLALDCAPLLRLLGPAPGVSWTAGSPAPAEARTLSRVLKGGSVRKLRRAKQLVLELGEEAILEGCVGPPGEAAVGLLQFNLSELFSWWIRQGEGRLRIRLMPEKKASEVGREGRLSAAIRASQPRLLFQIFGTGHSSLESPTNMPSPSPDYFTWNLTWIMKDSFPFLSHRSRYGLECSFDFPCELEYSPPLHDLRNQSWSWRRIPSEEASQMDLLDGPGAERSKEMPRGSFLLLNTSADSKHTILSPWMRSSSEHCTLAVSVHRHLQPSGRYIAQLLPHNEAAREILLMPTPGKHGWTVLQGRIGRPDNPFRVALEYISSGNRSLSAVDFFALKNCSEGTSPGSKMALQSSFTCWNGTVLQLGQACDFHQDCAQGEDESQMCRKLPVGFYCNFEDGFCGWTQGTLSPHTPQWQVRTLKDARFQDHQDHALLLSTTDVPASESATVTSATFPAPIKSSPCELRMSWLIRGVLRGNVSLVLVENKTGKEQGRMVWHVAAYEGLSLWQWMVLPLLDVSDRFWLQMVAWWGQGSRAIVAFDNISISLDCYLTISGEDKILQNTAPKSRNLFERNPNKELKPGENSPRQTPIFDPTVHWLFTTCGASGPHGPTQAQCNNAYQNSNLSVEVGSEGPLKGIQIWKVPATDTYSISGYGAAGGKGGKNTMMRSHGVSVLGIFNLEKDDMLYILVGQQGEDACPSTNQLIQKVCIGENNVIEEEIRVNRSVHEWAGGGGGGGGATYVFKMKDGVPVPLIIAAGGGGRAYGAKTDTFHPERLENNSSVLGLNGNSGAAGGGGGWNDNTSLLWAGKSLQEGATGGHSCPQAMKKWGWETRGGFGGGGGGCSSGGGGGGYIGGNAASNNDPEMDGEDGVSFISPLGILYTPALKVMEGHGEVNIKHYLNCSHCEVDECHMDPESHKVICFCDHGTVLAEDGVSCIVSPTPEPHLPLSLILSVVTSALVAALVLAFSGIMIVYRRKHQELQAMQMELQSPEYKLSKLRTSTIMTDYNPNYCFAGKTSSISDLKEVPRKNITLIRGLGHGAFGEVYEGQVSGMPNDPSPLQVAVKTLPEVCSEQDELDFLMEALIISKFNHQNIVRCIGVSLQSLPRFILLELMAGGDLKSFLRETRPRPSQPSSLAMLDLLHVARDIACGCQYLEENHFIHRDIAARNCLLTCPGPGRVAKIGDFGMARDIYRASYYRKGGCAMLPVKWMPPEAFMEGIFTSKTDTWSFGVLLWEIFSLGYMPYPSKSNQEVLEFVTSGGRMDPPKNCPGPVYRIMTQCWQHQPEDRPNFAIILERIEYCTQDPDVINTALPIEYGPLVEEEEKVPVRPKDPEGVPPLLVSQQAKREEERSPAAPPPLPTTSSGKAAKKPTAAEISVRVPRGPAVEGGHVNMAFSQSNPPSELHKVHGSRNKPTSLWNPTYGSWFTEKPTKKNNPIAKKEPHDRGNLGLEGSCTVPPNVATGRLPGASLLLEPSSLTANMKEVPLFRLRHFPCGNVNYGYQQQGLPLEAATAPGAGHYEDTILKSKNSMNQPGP
MAP kinase-interacting serine/threonine-protein kinase 2 (Homo sapiens), sequence (Q9HBH9 whole entry, looked up): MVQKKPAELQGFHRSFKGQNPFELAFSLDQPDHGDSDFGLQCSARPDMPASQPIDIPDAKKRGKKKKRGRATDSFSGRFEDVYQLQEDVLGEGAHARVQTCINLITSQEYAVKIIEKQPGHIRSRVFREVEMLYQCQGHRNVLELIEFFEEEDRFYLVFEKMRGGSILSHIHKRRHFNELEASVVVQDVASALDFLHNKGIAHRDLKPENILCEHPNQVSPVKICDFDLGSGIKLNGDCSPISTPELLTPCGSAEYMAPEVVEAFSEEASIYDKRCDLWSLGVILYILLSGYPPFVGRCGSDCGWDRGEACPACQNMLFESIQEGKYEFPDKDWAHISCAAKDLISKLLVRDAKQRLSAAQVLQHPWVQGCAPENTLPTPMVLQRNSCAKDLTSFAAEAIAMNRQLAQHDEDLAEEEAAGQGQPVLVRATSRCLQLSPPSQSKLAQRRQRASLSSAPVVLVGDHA
Tyrosine-protein kinase JAK2 (Homo sapiens), sequence (O60674 whole entry): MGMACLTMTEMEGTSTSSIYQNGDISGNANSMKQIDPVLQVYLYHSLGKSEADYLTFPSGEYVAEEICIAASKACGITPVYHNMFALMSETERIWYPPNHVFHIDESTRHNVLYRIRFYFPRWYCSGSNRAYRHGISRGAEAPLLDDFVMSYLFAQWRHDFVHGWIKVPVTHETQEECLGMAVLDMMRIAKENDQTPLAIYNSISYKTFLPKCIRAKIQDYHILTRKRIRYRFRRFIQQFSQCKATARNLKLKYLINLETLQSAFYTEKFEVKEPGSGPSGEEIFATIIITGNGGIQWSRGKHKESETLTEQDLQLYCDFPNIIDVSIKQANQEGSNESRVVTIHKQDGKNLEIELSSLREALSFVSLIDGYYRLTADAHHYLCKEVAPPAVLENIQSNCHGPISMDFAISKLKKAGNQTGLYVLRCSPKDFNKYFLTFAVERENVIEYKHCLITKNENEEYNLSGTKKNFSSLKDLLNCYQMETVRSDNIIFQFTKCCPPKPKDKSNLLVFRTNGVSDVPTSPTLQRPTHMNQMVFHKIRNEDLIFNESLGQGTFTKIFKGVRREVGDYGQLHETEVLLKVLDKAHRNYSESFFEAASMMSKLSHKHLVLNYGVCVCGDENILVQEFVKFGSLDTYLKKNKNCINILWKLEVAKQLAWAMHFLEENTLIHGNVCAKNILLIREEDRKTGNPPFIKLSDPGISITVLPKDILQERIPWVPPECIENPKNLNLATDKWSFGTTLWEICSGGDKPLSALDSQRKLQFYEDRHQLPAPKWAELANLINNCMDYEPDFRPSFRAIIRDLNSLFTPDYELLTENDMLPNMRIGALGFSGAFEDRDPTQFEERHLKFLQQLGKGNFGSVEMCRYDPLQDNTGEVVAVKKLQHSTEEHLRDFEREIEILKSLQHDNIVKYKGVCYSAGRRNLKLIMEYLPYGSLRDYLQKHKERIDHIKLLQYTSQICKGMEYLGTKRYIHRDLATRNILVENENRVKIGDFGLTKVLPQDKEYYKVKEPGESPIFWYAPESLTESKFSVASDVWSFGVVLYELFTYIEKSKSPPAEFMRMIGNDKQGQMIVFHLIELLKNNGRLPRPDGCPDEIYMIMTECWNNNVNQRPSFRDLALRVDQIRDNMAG

SMILES: C=CC(=O)Nc1cc(Nc2ncc(Br)c(Nc3ccc4ccn(C)c4c3)n2)c(OC)cc1N1CCN(C)CC1
- inhibition (NCI-H1975 [1]): Dose-Dependent Effect
- Activity [2]: Non-Toxic
- Activity [3]: Non-Toxic
- inhibition in vivo at 15 mg/kg (NCI-H1975 [4]): 62%
- AUC [5]: 52.3 ng·h/mL
- Cmax [6]: 636 ng/mL
- half-life [7]: 3.25 h
- residual activity [8]: < 10%
- residual activity [9]: < 1%
- residual activity [10]: < 10%
- residual activity [11]: < 10%
- residual activity [12]: < 10%
